# High-throughput results: PubChem, several laboratories
# Compounds with a hit are over-represented: about 5.4% of the library has one in this group of screens.
# EphB4 antag: antagonists of human EphB4-ephrin-B2 interaction. inhibition, % at 7 µM. AID 720. EphB4 LBD / TNYL-RAW-Alexa532 peptide, fluorescence polarization. actives 0.15% (n = 97,000). P54760;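 active = inhibition above the screen-wide mean inhibition plus 3 SD, cut at about 15% in these data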
# Target sequence (P54760 whole entry, looked up, the tested form may be a part): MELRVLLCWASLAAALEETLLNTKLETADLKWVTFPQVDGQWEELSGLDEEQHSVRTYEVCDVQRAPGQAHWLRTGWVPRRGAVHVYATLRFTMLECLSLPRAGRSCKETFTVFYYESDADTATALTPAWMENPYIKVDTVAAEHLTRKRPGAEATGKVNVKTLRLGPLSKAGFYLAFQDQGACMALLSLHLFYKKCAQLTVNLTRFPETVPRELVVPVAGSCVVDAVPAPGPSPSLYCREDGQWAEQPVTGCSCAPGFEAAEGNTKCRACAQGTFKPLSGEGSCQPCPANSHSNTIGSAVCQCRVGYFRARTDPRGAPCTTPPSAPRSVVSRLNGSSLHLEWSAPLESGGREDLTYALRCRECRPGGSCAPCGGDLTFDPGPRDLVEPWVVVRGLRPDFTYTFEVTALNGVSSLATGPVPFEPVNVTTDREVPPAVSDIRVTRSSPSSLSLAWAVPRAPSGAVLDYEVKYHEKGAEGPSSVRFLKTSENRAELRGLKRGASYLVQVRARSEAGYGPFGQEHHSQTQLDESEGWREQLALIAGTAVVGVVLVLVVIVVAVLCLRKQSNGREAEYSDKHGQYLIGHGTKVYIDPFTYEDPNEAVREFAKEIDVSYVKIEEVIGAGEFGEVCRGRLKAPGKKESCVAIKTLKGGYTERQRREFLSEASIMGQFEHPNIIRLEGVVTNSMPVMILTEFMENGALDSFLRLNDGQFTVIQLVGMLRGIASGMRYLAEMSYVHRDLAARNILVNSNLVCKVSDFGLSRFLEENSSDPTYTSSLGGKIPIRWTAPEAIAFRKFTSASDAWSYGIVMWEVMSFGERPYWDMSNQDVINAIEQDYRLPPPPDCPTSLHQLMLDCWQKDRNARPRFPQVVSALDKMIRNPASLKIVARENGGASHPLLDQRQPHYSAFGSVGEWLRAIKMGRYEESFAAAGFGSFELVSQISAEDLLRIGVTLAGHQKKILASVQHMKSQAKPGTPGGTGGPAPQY
# Cav3 T inh: human Cav3.2 channel inhibition, primary screen. O95180. Cav3.2-expressing cells, Fluo-4 calcium fluorescence FDSS; stronger effect = lower value. B-score at 10 µM. actives 4% (n = 100,000). AID 449739;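 active = single-dose well whose peak fluorescence ratio is a statistical outlier from its plate by either plate-standardised score or position-corrected B-score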
# HIV Rev-RRE inh: disrupts HIV-1 Rev binding to RRE RNA; P05866; Rev peptide-RRE RNA binding, FRET; inhibition, % at 8 µM; actives 0.79% (n = 97,000); AID 704;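 active = inhibition above the screen-wide mean plus 3 SD, cut at about 35% in these data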
#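 Test system: labelled RRE RNA duplex and labelled Rev peptide. Times: 5 min compound–RNA preincubation, then 15 min with peptide, 25 °C. Doses: single-dose 8 µM. Measured by: FRET, excitation 480 nm, emission 540 nm donor and 671 nm acceptor. Measure: % inhibition of FRET ratio versus controls.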
# DAT uptake mod: modulates human dopamine transporter uptake under cocaine; LLC-PK1 hDAT cells, [14C]-dopamine uptake with cocaine IC80; actives deviate in either direction; B-score at 10 µM; actives 1.3% (n = 110,000);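 active = Z score or B-score, a plate-position-corrected score, falls beyond the plate's 99.7% confidence bounds, in either direction; inactive = both scores lie inside the 99.7% bounds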
# Hits are given with their value; n = inactive; x = no result shown; [ ] = remark or other dose.
SMILES,EphB4 antag,Cav3 T inh,HIV Rev-RRE inh,DAT uptake mod
CCCCN1CC(C(=O)NCc2ccc(C)cc2)CC1=O (stereo unspecified),n,n,n,n
N#CC(/C(=N/S(=O)(=O)c1cccs1)c1ccccc1)c1nc2ccccc2[nH]1 (stereo unspecified),n,x,n,x
O=C(CSc1nc2ccccc2o1)Nc1cc(C(F)(F)F)ccc1N1CCOCC1,n,n,n,n
COc1ccc(OCc2ccc(C(=O)N3CCOCC3)cc2)cc1,n,n,n,n
Cc1nc(-c2ccccc2)sc1-c1nc(-c2ccncc2)ncc1S(=O)(=O)c1ccccc1,n,x,n,x
CCOC(=O)c1cnc(SCc2cccc(C)c2)nc1N,n,-4.86,n,n
CCCCn1nnnc1NCc1cccc(OC)c1OC,n,n,n,n
CCN1CCN(C(=S)c2ccc(OCC(=O)N3CCOCC3)cc2)CC1,n,n,n,n
CS(=O)(=O)N(CC(=O)N1CCN(c2ccccc2)CC1)c1cc(C(F)(F)F)ccc1Cl,n,-4.3,n,n
CCOC(=O)Cc1csc(NC(=O)c2sc3nc4ccc(C)cc4cc3c2N)n1,n,n,81[fluorescence artefact?],n
CCCNC(=O)c1ccccc1NC(=O)c1ccc(CSc2ccccc2)cc1,n,n,n,n
C=CCOC(=O)/C(=C\c1cccc2ccccc12)NC(=O)c1ccccc1,n,-5.2,n,n
CC(C)CCNC(=O)C(c1cccnc1)N(Cc1ccccc1)C(=O)Cn1nnc2ccccc21 (stereo unspecified),n,n,n,n
O=C1Nc2ccc(Cl)cc2[C@@](C#CC2CC2)(C(F)(F)F)O1,x,-5.24,x,n
COc1ccc(C2=CC(c3c(C)nn(-c4ccccc4)c3Cl)n3nnnc3N2)cc1OC (stereo unspecified),n,n,51,n
Cc1ccc(C(=O)C2CCN(CC(=O)Nc3nc(C)cs3)CC2)cc1,n,n,n,n
CCOC(=O)C1=C(CSc2nc(-c3ccncc3)ccc2C#N)OC(N)=C(C#N)C1c1cccnc1 (stereo unspecified),x,-5,x,n
Cc1cc(F)ccc1NCc1cc2c(cc1[N+](=O)[O-])OCO2,n,n,n,-8.02
Cc1ccccc1C(C(=O)NCc1ccco1)N(CC1CCCO1)C(=O)Cn1nnc2ccccc21 (stereo unspecified),n,-3.78,n,n
Cc1ccc(C23CC4CC(CC(C(=O)N5CCOCC5)(C4)C2)C3)cc1,n,n,n,n
O=C(Nc1ccc(Cl)cc1)OCc1ccccn1,n,n,n,n
CC(OC(=O)Cc1coc2cc3c(cc12)CCC3)C(=O)NCc1ccc2c(c1)OCO2 (stereo unspecified),n,n,n,n
CC(NC(=O)C1CCCCC1)C(=O)NC1=NCCS1 (stereo unspecified),n,n,n,n
CCn1c(=NC(=O)CSC(C)=O)sc2cc(F)ccc21,n,-11,n,n
CCn1c(CC(=O)Nc2cccc(OC)c2)nnc1SCC(=O)Nc1nccs1,n,-5,n,n
SMILES,EphB4 antag,Cav3 T inh,HIV Rev-RRE inh,DAT uptake mod
Cc1ccc(C)c2c3c([nH]c12)-c1nonc1CC3,n,n,n,n
CCN(CC(=O)NCc1ccc(F)cc1)CC(O)COCc1cccc(OC)c1 (stereo unspecified),n,n,n,n
Cc1cccc(NC(=O)CSc2nc3ccccc3o2)c1,n,-6.9,n,n
CCOC(=O)CC1C(=O)NCCN1C(=O)c1ccc(F)cc1F (stereo unspecified),n,n,n,-3.4
c1ccc(-c2nnc(CN3CCCc4ccccc43)o2)cc1,n,x,84[fluorescence artefact?],n
COc1ccc(OC)c(C2C(C(=O)c3cc4ccccc4o3)=C(O)C(=O)N2c2cc(C)on2)c1 (stereo unspecified),n,n,n,3.8
Cc1c(C)c2cc(Cl)c(O)c(CN3CCCC(C)C3)c2oc1=O (stereo unspecified),n,n,n,n
CCOC(=O)c1ccccc1NC(=O)CSc1nnc(COc2ccccc2C)n1C,n,-4.64,n,n
CC1CCCCN1C(=O)c1cc2nc(-c3ccccc3)cc(-c3ccccc3)n2n1 (stereo unspecified),n,n,n,n
COc1ccc(S(=O)(=O)Nc2ccc(S(=O)(=O)N3CCCCC3)cc2)cc1,n,-6.6,n,n
CCC(C(=O)NCc1ccco1)N(C(=O)CNS(=O)(=O)c1ccccc1)C1CCCCC1 (stereo unspecified),n,n,n,4.5
Cc1ccc(S(=O)(=O)CC(=O)Nc2nc(-c3ccccc3)cs2)cc1,n,-7.22,n,n
COc1ccc(OC)c(-c2cc(C(=O)N3CCc4ccccc4C3)no2)c1,n,n,n,2.9
CCCCCCc1nc2ccccc2c(=O)n1NC(=O)c1c(O)c2c(n(CC(C)C)c1=O)CCCC2,n,n,n,n
CCCCNC(=O)c1onc(CSc2ccccn2)c1C(=O)NCCCC,x,n,x,n
C=CCc1cccc(CNc2c(C)n(C)n(-c3ccccc3)c2=O)c1O,n,-3.97,n,n
CC1C/C(=N\NC(=S)NC(C)C)CC(C)(C)C1 (stereo unspecified),n,n,n,n
O=C(Nc1cccnc1Cl)C1c2ccccc2Oc2ccccc21,n,n,n,n
Nn1cnnc1SCC(=O)Nc1ccc(C2CCCCC2)cc1,x,n,x,1.3
S=C(NCCC(c1ccccc1)c1ccccc1)Nc1ccc(Cl)cc1,n,-2.98,n,n
CCOC(=O)CC(=O)CSc1nc(-c2cccnc2)cc(C)c1C#N,n,n,n,n
O=c1oc2ccccc2c(Nc2cccc(O)c2)c1[N+](=O)[O-],n,n,n,n
Cc1nc2c(-c3ccc(F)cc3)c(C)nn2c(C)c1CCC(=O)N1CCN(c2ccc(F)cc2)CC1,n,-6.2,n,n
Cc1ccnc(NC(=O)CCC2COc3ccccc3O2)c1 (stereo unspecified),n,x,n,n
O=S(=O)(Nc1ccc2c(c1)oc1ccccc12)N1CCCC1,n,-5.9,n,n
SMILES,EphB4 antag,Cav3 T inh,HIV Rev-RRE inh,DAT uptake mod
O=C(CSCc1cccc(Br)c1)N/N=C/c1ccc2c(c1)OCO2,n,-5.4,n,n
CC1=C(C(=O)OCc2ccccc2)C(c2ccccc2OS(=O)(=O)c2ccc([N+](=O)[O-])cc2)NC(=O)N1CCCC(=O)O (stereo unspecified),x,n,x,2.8
COc1ccc(C(=O)NCCn2ccc3ccccc32)c(OC)c1,n,n,n,n
Cc1c2cnn(-c3ccccc3)c(=O)c2c(C)n1CCCC(=O)N1CCN(c2ncccn2)CC1,x,5.47,x,n
Cc1ccc(Cn2nnc3c(=O)[nH]c(C4CCN(C(=O)Cc5cccs5)CC4)nc32)cc1,n,n,n,3.37
CCCCN(CC)S(=O)(=O)N1CCC(C(=O)NCc2ccc(F)cc2)CC1,n,n,n,n
CCCCCn1c(CN2CCN(c3cc(Cl)ccc3C)CC2)nc2c1c(=O)[nH]c(=O)n2C,n,-4.4,n,n
CCOc1ccccc1N1CCN(C(=O)C(F)(F)F)CC1,n,n,n,n
OC(COc1ccc(Cl)cc1)CN1CCCCC1 (stereo unspecified),n,n,n,n
CCOC(=O)/C(C#N)=C1/SC(CC)C(=O)N1c1ccc(C)cc1 (stereo unspecified),n,n,n,-2.8
